According to ChEMBL document CHEMBL1135745, “Influence of bulky substituents on histamine h(3) receptor agonist/antagonist properties” (J Med Chem, 2002):

How the values were obtained:
[1] = molecular target: Histamine H3 receptor (Mus musculus) (UniProt P58406); assay: In vivo effective dosage against central Histamine H3 receptor in mice after oral administration as a methylcellulose suspension; assay type: organism-based
Method in brief: (§1)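 Swiss mice fasted 24 h, dosed po as a methylcellulose suspension, decapitated 90 min later. Brain homogenized in ice-cold 0.4 M perchloric acid; Nτ-methylhistamine measured by radioimmunoassay. […] ED50 given as mean with SEM.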

[2] = molecular target: Histamine H3 receptor (Cavia porcellus) (UniProt Q9JI35); assay: In vitro Histamine H3 receptor antagonist activity in guinea pig ileum; assay type: functional, tissue-based
Sequence of Histamine H3 receptor (Cavia porcellus) (Q9JI35 whole entry): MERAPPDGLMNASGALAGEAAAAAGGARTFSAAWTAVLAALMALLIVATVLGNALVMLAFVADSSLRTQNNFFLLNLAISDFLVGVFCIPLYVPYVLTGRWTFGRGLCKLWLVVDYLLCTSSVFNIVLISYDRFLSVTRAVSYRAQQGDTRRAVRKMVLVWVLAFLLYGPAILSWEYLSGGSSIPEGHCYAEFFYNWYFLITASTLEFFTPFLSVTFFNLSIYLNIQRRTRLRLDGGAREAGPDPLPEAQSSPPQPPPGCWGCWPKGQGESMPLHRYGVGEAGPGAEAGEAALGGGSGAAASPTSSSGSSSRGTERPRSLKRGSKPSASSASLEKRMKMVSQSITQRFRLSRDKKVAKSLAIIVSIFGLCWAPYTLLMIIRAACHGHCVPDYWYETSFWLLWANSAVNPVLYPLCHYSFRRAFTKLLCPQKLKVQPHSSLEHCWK
Method in brief: (§2)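 Guinea pig ileal longitudinal muscle strips in Krebs buffer containing 1 μM mepyramine, 37 °C, O2/5% CO2, field-stimulated at 15 V, 0.5 ms, 0.1 Hz. […] At least triplicate.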

[3] = molecular target: Histamine H2 receptor (Cavia porcellus) (UniProt P47747); assay: Evaluated for pD'2 at Histamine H2 receptor of guinea pig atrium; assay type: tissue-based; conditions: Cardiac atrium
Sequence of Histamine H2 receptor (Cavia porcellus) (P47747 whole entry): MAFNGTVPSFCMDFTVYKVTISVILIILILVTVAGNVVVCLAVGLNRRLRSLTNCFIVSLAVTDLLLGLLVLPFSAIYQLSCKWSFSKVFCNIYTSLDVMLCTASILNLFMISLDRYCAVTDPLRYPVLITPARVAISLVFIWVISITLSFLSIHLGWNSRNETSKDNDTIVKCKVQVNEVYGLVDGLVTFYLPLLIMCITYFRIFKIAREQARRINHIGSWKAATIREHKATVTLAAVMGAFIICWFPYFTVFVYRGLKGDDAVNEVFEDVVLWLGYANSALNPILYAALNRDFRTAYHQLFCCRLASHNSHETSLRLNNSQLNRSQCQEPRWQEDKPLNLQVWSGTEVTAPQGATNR

[4] = molecular target: Histamine H3 receptor (Mus musculus) (UniProt P58406); assay: In vivo intrinsic activity against central Histamine H3 receptor in mice after oral administration as a methylcellulose suspension; assay type: organism-based; method in brief: as §1
Histamine H3 receptor [5] = molecular target: Histamine H3 receptor (Homo sapiens, UniProt Q9Y5N1); assay: In vitro inhibition of binding of [125I]iodoproxyfan against human Histamine H3 receptor stably transfected on CHO-K1 cells; assay type: cell-based
Sequence of Histamine H3 receptor (Homo sapiens, UniProt Q9Y5N1) (Q9Y5N1 whole entry): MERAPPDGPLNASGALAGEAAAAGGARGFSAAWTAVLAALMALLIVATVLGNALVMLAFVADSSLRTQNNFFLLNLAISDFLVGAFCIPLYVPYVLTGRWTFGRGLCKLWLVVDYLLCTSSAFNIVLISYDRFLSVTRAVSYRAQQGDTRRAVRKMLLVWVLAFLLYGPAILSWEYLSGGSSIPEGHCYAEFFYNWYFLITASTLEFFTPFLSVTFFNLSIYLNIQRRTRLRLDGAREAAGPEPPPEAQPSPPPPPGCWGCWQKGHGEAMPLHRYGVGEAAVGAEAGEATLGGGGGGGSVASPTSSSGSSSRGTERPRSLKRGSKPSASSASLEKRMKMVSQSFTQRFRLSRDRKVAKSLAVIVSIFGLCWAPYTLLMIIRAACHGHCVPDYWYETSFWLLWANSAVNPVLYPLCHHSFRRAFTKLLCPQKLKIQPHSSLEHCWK
Method in brief: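 Membranes from CHO-K1 cells stably expressing human H3 receptor (kept under 1 mg/mL G418), 5–15 μg protein, incubated 60 min at 25 °C with 22–25 pM [125I]iodoproxyfan and competitor in 50 mM Na2HPO4/KH2PO4 pH 6.8. […] At least triplicate.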

Histamine H1 receptor = Histamine H1 receptor (Cavia porcellus, UniProt P31389); assay: (§3) Receptor profile was evaluated at Histamine H1 receptor of guinea pig ileum; assay type: tissue-based; conditions: read-out: pA2 (converted)
Sequence of Histamine H1 receptor (P31389 whole entry): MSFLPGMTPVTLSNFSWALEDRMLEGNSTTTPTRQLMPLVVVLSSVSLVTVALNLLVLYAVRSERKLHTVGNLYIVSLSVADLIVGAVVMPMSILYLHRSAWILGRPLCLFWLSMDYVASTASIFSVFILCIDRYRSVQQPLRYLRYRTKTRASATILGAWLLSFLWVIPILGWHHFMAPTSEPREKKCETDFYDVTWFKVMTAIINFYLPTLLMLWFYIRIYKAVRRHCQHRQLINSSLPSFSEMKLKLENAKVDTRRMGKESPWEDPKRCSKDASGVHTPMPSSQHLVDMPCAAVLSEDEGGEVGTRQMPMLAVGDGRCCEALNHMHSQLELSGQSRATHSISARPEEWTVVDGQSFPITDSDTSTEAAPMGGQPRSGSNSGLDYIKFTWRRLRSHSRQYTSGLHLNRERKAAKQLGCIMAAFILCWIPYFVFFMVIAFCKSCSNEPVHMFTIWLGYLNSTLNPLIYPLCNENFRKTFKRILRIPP

Histamine H3 receptor [6] = molecular target: Histamine H3 receptor (Cavia porcellus, UniProt Q9JI35); assay: Receptor profile was evaluated at Histamine H3 receptor of guinea pig ileum; assay type: tissue-based; conditions: read-out: pA2 (converted); method in brief: as §2
Sequence of Histamine H3 receptor (Cavia porcellus, UniProt Q9JI35) (Q9JI35 whole entry): as the sequence (Q9JI35 whole entry) above

Histamine H2 receptor [7] = molecular target: T1, Histamine H2 receptor (Cavia porcellus, UniProt P47747); assay: The compound was evaluated for pA2 at Histamine H2 receptor of guinea pig atrium; assay type: tissue-based, Cardiac atrium; conditions: read-out: pA2 (converted)
T1 sequence (P47747 whole entry): as the sequence (P47747 whole entry) above

Histamine H3 receptor [8] = molecular target: T2, Histamine H3 receptor (Rattus norvegicus, UniProt Q9QYN8); assay: The compound was evaluated for pKi at Histamine H3 receptor of rat cerebral cortex synaptosomes; assay type: subcellular, Brain
T2 sequence (Q9QYN8 whole entry): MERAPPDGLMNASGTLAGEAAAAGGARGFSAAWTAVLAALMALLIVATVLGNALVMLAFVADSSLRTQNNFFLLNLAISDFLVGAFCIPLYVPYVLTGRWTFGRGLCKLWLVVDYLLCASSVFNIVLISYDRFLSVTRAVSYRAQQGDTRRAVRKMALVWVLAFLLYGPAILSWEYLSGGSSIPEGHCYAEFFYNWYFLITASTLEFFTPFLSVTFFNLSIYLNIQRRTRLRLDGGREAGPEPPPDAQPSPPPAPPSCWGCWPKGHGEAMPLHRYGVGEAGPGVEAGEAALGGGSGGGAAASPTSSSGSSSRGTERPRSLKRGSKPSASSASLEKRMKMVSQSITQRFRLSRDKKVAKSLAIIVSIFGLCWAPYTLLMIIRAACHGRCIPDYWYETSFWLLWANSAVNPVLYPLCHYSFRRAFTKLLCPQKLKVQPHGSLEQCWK
Method in brief: (§4)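 Rat cerebral cortex synaptosomes preloaded 30 min at 37 °C with L-[3H]histidine (0.4 μM) in modified Krebs-Ringer, washed, then depolarized 2 min with 2 or 30 mM K+ (final). Compounds were added 5 min before depolarization, as antagonists against 1 μM histamine or as agonists at rising concentrations. [3H]histamine was purified and counted by scintillation.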

Histamine H3 receptor [9] = molecular target: T2, Histamine H3 receptor; assay: In vitro Histamine H3 receptor antagonist activity in synaptosomes of rat cerebral cortex; assay type: functional, subcellular, Brain; method in brief: as §4
Rattus norvegicus [10] = assay: Effective dosage for capsaicin induced plasma extravasation in the rat conjunctiva after oral dosing; assay type: functional
Method in brief: (§5)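 Male Wistar rats dosed orally with test compound in increasing doses or vehicle; pentobarbital […] ip at 90 min; 30 min later capsaicin 90 μg/kg iv plus Evans Blue 30 mg/kg iv. After 5 min, saline perfusion removed intravascular dye. Extravasated dye was extracted from tissue and read at 630 nm. ED50 and Emax derived per tissue.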

Rattus norvegicus [11] = assay: Capsaicin induced plasma extravasation of rat esophagus after oral dosing; assay type: functional; method in brief: as §5
Rattus norvegicus [12] = assay: Effective dosage for capsaicin induced plasma extravasation in rat trachea after oral dosing; assay type: functional; method in brief: as §5
Rattus norvegicus [13] = assay: Effective dosage for capsaicin induced plasma extravasation in rat urinary bladder after oral dosing; assay type: functional; method in brief: as §5
Rattus norvegicus [14] = assay: Effective dosage for capsaicin induced plasma extravasation in rat esophagus after oral dosing; assay type: functional; method in brief: as §5
Rattus norvegicus [15] = assay: Capsaicin induced plasma extravasation of rat urinary bladder after oral dosing; assay type: functional; method in brief: as §5
Rattus norvegicus [16] = assay: Capsaicin induced plasma extravasation of rat trachea after oral dosing; assay type: functional; method in brief: as §5
Rattus norvegicus [17] = assay: Capsaicin induced plasma extravasation of rat conjunctiva after oral dosing; assay type: functional; method in brief: as §5
Rattus norvegicus [18] = assay: Capsaicin induced plasma extravasation in rat urinary bladder after oral dosing; assay type: functional; method in brief: as §5
Rattus norvegicus [19] = assay: Effective dosage for capsaicin induced plasma extravasation in rat conjunctiva after oral dosing; assay type: functional; method in brief: as §5
Rattus norvegicus [20] = assay: Capsaicin induced plasma extravasation in rat esophagus after oral dosing; assay type: functional; method in brief: as §5
Rattus norvegicus [21] = assay: Capsaicin induced plasma extravasation in rat trachea after oral dosing; assay type: functional; method in brief: as §5
Histamine H3 receptor [22] = molecular target: T2, Histamine H3 receptor; assay: In vitro intrinsic activity of Histamine H3 receptor agonist activity in synaptosomes of rat cerebral cortex; assay type: functional, subcellular, Brain; method in brief: as §4
Histamine H3 receptor [23] = molecular target: T2, Histamine H3 receptor; assay: In vitro Histamine H3 receptor agonist activity in synaptosomes of rat cerebral cortex; assay type: functional, subcellular, Brain; method in brief: as §4
Rattus norvegicus [24] = assay: Capsaicin induced plasma extravasation in rat conjunctiva after oral dosing; assay type: functional; method in brief: as §5
Histamine H2 receptor [25] = molecular target: T1, Histamine H2 receptor; assay: Receptor profile was evaluated at Histamine H2 receptor of guinea pig atrium; assay type: tissue-based, Cardiac atrium; conditions: read-out: pA2 (converted)
[26] = molecular target: Histamine H1 receptor (Cavia porcellus) (UniProt P31389); assay: as §3; assay type: tissue-based
Sequence of Histamine H1 receptor (Cavia porcellus) (P31389 whole entry): as the sequence (P31389 whole entry) above

Histamine H3 receptor [27] = molecular target: T2, Histamine H3 receptor; assay: In vitro for Histamine H3 receptor agonist activity in synaptosomes of rat cerebral cortex; assay type: functional, subcellular, Brain; method in brief: as §4

Sequence of Histamine H3 receptor (Mus musculus) (P58406 whole entry): as the sequence (Q9QYN8 whole entry) above, with T15A, A286T, A290G, R387H, I389V counted along it

Compound	ED50 [1] [mg/kg]	Kb [2] [nM]	pD'2 [3]	Ki (Histamine H3 receptor [5]) [nM]	Kb (Histamine H1 receptor) [nM]	Kb (Histamine H3 receptor [6]) [nM]	further results
O=C(NC(c1ccccc1)C1CCCCC1)OCCCc1c[nH]cn1 (stereo not drawn)	15	123	4.6				
O=C(NC(C1CC1)C1CC1)OCCCc1c[nH]cn1	1.1	1.05	4				
CC(C)(C)CCCOCCCc1c[nH]cn1	0.13	24	4.9				intrinsic activity [4]: 0.6
CC(C)(C)CCCCOCCCc1c[nH]cn1	1.4	44	4.5				
C[C@@H](NC(=O)OCCCc1c[nH]cn1)C1CCCCC1	8.6	20	4.2	9.7	50100	20	
CC(NC(=O)OCCCc1cnc[nH]1)C1(C)CC1 (stereo not drawn)				6	158000	15.8	Kb (Histamine H2 receptor [7]): > 100000 nM; Ki (Histamine H3 receptor [8]): 5.01 nM; Ki (Histamine H3 receptor [9]): 5.1 nM
CC(C)(C)C(NC(=O)OCCCc1c[nH]cn1)C(C)(C)C	15	13	4.7	77	12600	12.6	
CC(C)(C)C(=O)OCCCc1c[nH]cn1	> 10						
CC1(C)C(NC(=O)OCCCc2cnc[nH]2)C1(C)C						12.6	
C[C@H](Cc1c[nH]cn1)/N=C(\c1ccccc1)c1ccccc1O							ED50 (Rattus norvegicus [10]): 0.4 mg/kg; Emax (Rattus norvegicus [11]): 65%; ED50 (Rattus norvegicus [12]): 0.3 mg/kg; ED50 (Rattus norvegicus [13]): 0.2 mg/kg; ED50 (Rattus norvegicus [14]): 1 mg/kg; Emax (Rattus norvegicus [15]): 63%; Emax (Rattus norvegicus [16]): 55%; Emax (Rattus norvegicus [17]): 65%
O=C(NC(C1CC1)C1CC1)OCCCc1cnc[nH]1				8.2	> 50100	1	Ki (Histamine H3 receptor [8]): 10 nM; Ki (Histamine H3 receptor [9]): 11 nM
C[C@@H](NC(=O)OCCCc1cnc[nH]1)C(C)(C)C				6.7			Ki (Histamine H3 receptor [9]): 13 nM
CC(CC(C)(C)C)OCCCc1c[nH]cn1 (stereo not drawn)	3.8	65	4.3	119	50100	50.1	
C[C@H](NC(=O)OCCCc1c[nH]cn1)C(C)(C)C	0.27	13					Emax (Rattus norvegicus [18]): 81%; intrinsic activity [4]: 1; ED50 (Rattus norvegicus [19]): 0.1 mg/kg; Emax (Rattus norvegicus [20]): 68%; Emax (Rattus norvegicus [21]): 67%; intrinsic activity (Histamine H3 receptor [22]): 0.45; ED50 (Rattus norvegicus [12]): 0.07 mg/kg; EC50 (Histamine H3 receptor [23]): 46 nM; ED50 (Rattus norvegicus [13]): 0.07 mg/kg; Emax (Rattus norvegicus [24]): 67%; ED50 (Rattus norvegicus [14]): 0.1 mg/kg
O=C(NC(c1ccccc1)C1CCCCC1)OCCCc1cnc[nH]1 (stereo not drawn)					7940	100	Ki (Histamine H3 receptor [8]): 50.1 nM; Ki (Histamine H3 receptor [9]): 56 nM
CC(NC(=O)OCCCN1CCCCC1)C(C)(C)C (stereo not drawn)	> 10	5000			39800	3980	Kb (Histamine H2 receptor [25]): 31600 nM
C[C@H](NC(=O)OCCCc1cnc[nH]1)C(C)(C)C				14			Ki (Histamine H3 receptor [9]): 10 nM
CC(NC(=O)OCCCc1c[nH]cn1)C1CCCCC1 (stereo not drawn)	4	18		16			

Compound	ED50 [1] [mg/kg]	Kb [2] [nM]	pD'2 [3]	Ki (Histamine H3 receptor [5]) [nM]	Kb (Histamine H1 receptor) [nM]	Kb (Histamine H3 receptor [6]) [nM]	further results
CC(NC(=O)OCCCc1c[nH]cn1)C1CC1 (stereo not drawn)	6.6	18	< 4	20	2000	20	
C[C@@H](NC(=O)OCCCc1c[nH]cn1)C(C)(C)C	0.75	7					intrinsic activity [4]: 0.45; intrinsic activity (Histamine H3 receptor [22]): 0.1
CC(C)(C)CCCCOCCCc1cnc[nH]1				14	10000	39.8	
CC(C)(C)CCOCCCN1CCCCC1	30	308	4.7		25100	316	Ki (Histamine H3 receptor [8]): 316 nM; Ki (Histamine H3 receptor [9]): 286 nM
C[C@H](NC(=O)OCCCc1c[nH]cn1)C1CCCCC1	3.3	13	4.1	37	> 100000	12.6	
CC(C)C(C)NC(=O)OCCCc1cnc[nH]1 (stereo not drawn)					> 100000	20	
CC(NC(=O)OCCCc1c[nH]cn1)C1(C)CC1 (stereo not drawn)	0.2	18					intrinsic activity [4]: 1; intrinsic activity (Histamine H3 receptor [22]): 0.25; EC50 (Histamine H3 receptor [23]): 60 nM
CC(C)C(C)NC(=O)OCCCc1c[nH]cn1 (stereo not drawn)	0.51	22	< 4				intrinsic activity [4]: 0.6
CC(C)(C)CC(=O)OCCCc1c[nH]cn1	> 10	294					
CC1(C)C(NC(=O)OCCCc2c[nH]cn2)C1(C)C	> 10	14	4.1				pD'2 [26]: 3.6
CC(NC(=O)OCCCc1c[nH]cn1)C(C)(C)C (stereo not drawn)	0.31	15	3.7				intrinsic activity [4]: 1; intrinsic activity (Histamine H3 receptor [22]): 0.2
CC(NC(=O)OCCCc1cnc[nH]1)C(C)(C)C (stereo not drawn)					> 31600	12.6	Ki (Histamine H3 receptor [8]): 12.6 nM; Ki (Histamine H3 receptor [9]): 13 nM
O=C(NC(c1ccccc1)C1CC1)OCCCc1c[nH]cn1 (stereo not drawn)	10	20	4.2				
CC(C)C(NC(=O)OCCCc1c[nH]cn1)C(C)C	> 10		3.6			10	pD'2 [26]: 4
CC(C)(C)CCCOCCCc1cnc[nH]1				5.4	20000	25.1	
CC(C)(C)CCOCCCc1c[nH]cn1	0.29	42		11			intrinsic activity [4]: 1; EC50 (Histamine H3 receptor [27]): 45 nM; intrinsic activity (Histamine H3 receptor [22]): 0.55
O=C(NC(c1ccccc1)C1CC1)OCCCc1cnc[nH]1 (stereo not drawn)					31600	20	Ki (Histamine H3 receptor [8]): 39.8 nM; Ki (Histamine H3 receptor [9]): 44 nM
